Source: BindingDB's records for doi:10.1016/j.ejmech.2019.111920 (Jagiellonian University Medical College, 2020)

What follows are compounds tested against T1, Sodium- and chloride-dependent GABA transporter 2 (Mus musculus, UniProt P31649) (assay: Inhibition of mouse GAT2 expressed in HEK293 cell line assessed as inhibition of [3H]GABA uptake measured after 35 mins by liquid scintillation method).
T1 sequence (P31649 whole entry): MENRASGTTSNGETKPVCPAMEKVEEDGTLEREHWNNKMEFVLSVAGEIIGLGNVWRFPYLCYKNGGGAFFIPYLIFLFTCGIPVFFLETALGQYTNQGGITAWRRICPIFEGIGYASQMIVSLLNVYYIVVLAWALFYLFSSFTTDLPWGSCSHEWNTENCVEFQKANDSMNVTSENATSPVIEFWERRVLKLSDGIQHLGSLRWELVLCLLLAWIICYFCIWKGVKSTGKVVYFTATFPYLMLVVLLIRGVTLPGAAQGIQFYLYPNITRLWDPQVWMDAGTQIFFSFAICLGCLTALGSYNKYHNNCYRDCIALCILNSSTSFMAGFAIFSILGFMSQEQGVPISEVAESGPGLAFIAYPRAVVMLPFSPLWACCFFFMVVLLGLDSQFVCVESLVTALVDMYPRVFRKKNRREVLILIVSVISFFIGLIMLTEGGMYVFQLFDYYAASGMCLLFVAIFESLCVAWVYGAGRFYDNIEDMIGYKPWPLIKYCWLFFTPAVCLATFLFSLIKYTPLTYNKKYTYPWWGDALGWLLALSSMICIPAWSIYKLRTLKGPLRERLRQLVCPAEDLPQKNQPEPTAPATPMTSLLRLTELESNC
In short: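 [3H]GABA uptake assay at each mGAT subtype, with screening at 100 µM inhibitor. […] Otherwise, the remaining uptake at 100 µM is reported as a percentage. Values without SEM come from a single triplicate experiment.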

Row | SMILES | IC50
1 | O=C(O)C1=CCCN(CCON=C(c2ccccc2)c2ccccc2)C1 | 631 µM
2 | NCC(O)C(=O)O (stereo unspecified) | 229 µM
3 | Cc1ccsc1C(=CCCN(C)C(CCO)C(=O)NCc1ccccc1)c1sccc1C (stereo unspecified) | 20.4 µM
4 | Cc1ccsc1C(=CCCN(C)C(CCO)C(=O)NCc1ccccc1Cl)c1sccc1C (stereo unspecified) | 10.5 µM
5 | Cc1ccsc1C(=CCCN(C)C(CCO)C(=O)NCc1ccc(F)cc1)c1sccc1C (stereo unspecified) | 5.62 µM
6 | Cc1ccc(CNC(=O)C(CCO)N(C)CCC=C(c2sccc2C)c2sccc2C)cc1 (stereo unspecified) | 9.77 µM
7 | Cc1ccsc1C(=CCCN(C)C(CCO)C(=O)NCc1ccc(F)cc1F)c1sccc1C (stereo unspecified) | 10 µM
8 | Cc1ccsc1C(=CCCN(C)C(CC(C)O)C(=O)NCc1ccccc1)c1sccc1C (stereo unspecified) | 8.91 µM
9 | Cc1ccsc1C(=CCCN(C)C(CC(C)O)C(=O)NCc1ccccc1Cl)c1sccc1C (stereo unspecified) | 10.4 µM
10 | Cc1ccsc1C(=CCCN(C)C(CC(C)O)C(=O)NCc1ccc(Cl)cc1)c1sccc1C (stereo unspecified) | 10.5 µM
11 | Cc1ccsc1C(=CCCN(C)C(CC(C)O)C(=O)NCc1ccc(F)cc1)c1sccc1C (stereo unspecified) | 26.3 µM
12 | Cc1ccc(CNC(=O)C(CC(C)O)N(C)CCC=C(c2sccc2C)c2sccc2C)cc1 (stereo unspecified) | 17 µM
13 | Cc1ccsc1C(=CCCN(C)C(CCN)C(=O)NCc1ccccc1)c1sccc1C (stereo unspecified) | 5.5 µM
14 | Cc1ccc(CNC(=O)C(CCN)N(C)CCC=C(c2sccc2C)c2sccc2C)cc1 (stereo unspecified) | 7.76 µM
15 | CC(=O)NCCC(C(=O)NCc1ccccc1Cl)N(C)CCC=C(c1sccc1C)c1sccc1C (stereo unspecified) | 4.47 µM
16 | O=C(O)C1=CCCN(CCO/N=C/c2ccccc2-c2ccc(Cl)cc2Cl)C1 | 49 µM
17 | Cc1ccsc1C(=CCCN(C)C(CO)C(=O)NCc1ccccc1)c1sccc1C (stereo unspecified) | 30.9 µM
18 | Cc1ccsc1C(=CCCN(C)C(CO)C(=O)NCc1ccc(Cl)cc1)c1sccc1C (stereo unspecified) | 15.8 µM
19 | Cc1ccsc1C(=CCCN(C)C(CO)C(=O)NCc1ccc(F)cc1)c1sccc1C (stereo unspecified) | 22.4 µM
20 | Cc1ccc(CNC(=O)C(CO)N(C)CCC=C(c2sccc2C)c2sccc2C)cc1 (stereo unspecified) | 24 µM
21 | Cc1ccsc1C(=CCCN(C)C1CCc2onc(O)c2C1)c1sccc1C (stereo unspecified) | 25.7 µM
